# Results from different studies.
# Lines come from different studies, so protocols differ.
# Target: Platelet-derived growth factor receptor alpha (PDGFRA, Homo sapiens, UniProt P16234)
SMILES,test,setting,remaining binding [%]
COc1ncc2cc3ccccc3nc2c1C#N,"cell-free assay, competition with immobilised ligand",5 µM,83
CN(C)c1ncc(F)c(-c2cnn3ncccc23)n1,binding,1 µM,67
COc1ccc2c(O[C@@H]3C[C@H]4C(=O)N[C@]5(C(=O)O)CC5/C=C\CCCCC[C@H](NC(=O)OC5CCCC5)C(=O)N4C3)cc(-c3csc(NC(=O)C(C)C)n3)nc2c1C (some centres unmarked),"cell-free assay, competition with immobilised ligand",1 µM,84
C[C@@H]1CCN(c2nccc(-c3cnn4ncccc34)n2)C1,binding,1 µM,81
CC(C)(O)c1cncc(-c2nc3ccc(F)cc3n2C2CC2)c1,"cell-free assay, competition with immobilised ligand",1 µM,100
COc1cnc(Nc2cccc(S(N)(=O)=O)c2)nc1N1CCN(c2ccccc2)CC1,"binding, competition with immobilised ligand",1 µM,85
O=C(Nc1c[nH]nc1C(=O)NC1CCNCC1)c1cc(F)cc(F)c1,"binding, competition with immobilised ligand",1 µM,83
C[C@@H](c1ccc(-n2cnc3c(N)ncnc32)cc1)N1CCc2nn(C)c(Cc3ccccc3)c2C1=O,"binding, competition with immobilised ligand",0.1 µM,20
N[C@H]1CCN(c2nccc(-c3cnn4ncccc34)n2)C1,binding,1 µM,90
COC(=O)Nc1nc2ccc(C(=O)c3ccccc3)cc2[nH]1,"cell-free assay, competition with immobilised ligand",10 µM,7.8
CN(C)c1nccc(-c2cnn3ncccc23)n1,binding,1 µM,100
CS(=O)(=O)c1cc(C2(NC(=O)c3cncc4c3cnn4-c3ccc(F)cc3)CC2)ccn1,"cell-free assay, competition with immobilised ligand",1 µM,90
CN(CCCC(F)(F)F)c1nccc(-c2cnn3ncccc23)n1,binding,1 µM,100
O=C(c1ccc(Nc2nccc(-c3cc4ccccc4s3)n2)cc1)N1CCC(N2CCCC2)CC1,"binding, competition with immobilised ligand",1 µM,52
CCOCCn1cc(C(=O)Nc2ccc(-n3nc(-c4cccnc4)cc3C(F)(F)F)cn2)ccc1=O,"cell-free assay, competition with immobilised ligand",1 µM,68
N#Cc1ccccc1CSc1nnc2c(n1)[nH]c1ccccc12,"binding, competition with immobilised ligand",10 µM,94
CC1=C(C#N)C(c2ccc3c(c2)c(NC(=O)c2ccccc2C)nn3C)C(C#N)=C(C)N1,"cell-free assay, competition with immobilised ligand",1 µM,86
C[C@@H]1CN(c2ccc3ncc(-c4ccc5[nH]nc(C6CC6)c5c4)n3n2)C[C@H](C)O1,"binding, competition with immobilised ligand",50 nM,81
O=C(c1ccc(Nc2ncc(Cl)c(-c3cc4ccccc4s3)n2)cc1)N1CCC(N2CCCC2)CC1,"binding, competition with immobilised ligand",1 µM,35
COc1cnc(Nc2cccc(S(N)(=O)=O)c2)nc1N1CCN(c2ccccc2)C(=O)C1,"binding, competition with immobilised ligand",1 µM,82
C[C@H](c1cccc(C#N)c1)n1cc(Cl)cc(C(N)=O)c1=N,"cell-free assay, competition with immobilised ligand",1 µM,94
C=CC(=O)N1CCC(C(=O)NCC(=O)N2CCN(c3nc(-c4cnc(N)nc4C(F)F)nc(N4CCOCC4)n3)CC2)CC1,"binding, competition with immobilised ligand",1 µM,91
COCCOc1nc(-c2ccc(Cl)nc2)nc2c1CN(C(=O)c1ncn3ccccc13)CC2,"cell-free assay, competition with immobilised ligand",0.1 µM,100
CC1CCCN1c1nccc(-c2cnn3ncccc23)n1 (centres unmarked),binding,1 µM,94
Cn1cc(Cl)c2c(Oc3c(F)cc(Nc4cc(Cl)nc(N)n4)cc3F)ccnc21,"cell-free assay, competition with immobilised ligand",0.1 µM,98
O=C(NCCCN1CCOCC1)c1ccc(Nc2nccc(-c3cc4ccccc4s3)n2)cc1,"binding, competition with immobilised ligand",1 µM,64
